In brackets after ≈: the same amount, converted by molar mass.
What was measured:
[1] = Aqueous solubility of the compound by HPLC analysis; assay type: physicochemical; conditions: water
Procedure, shortened: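 Solubility determined by HPLC measurement of the concentration in saturated aqueous solutions of the compounds.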

[2] = molecular target: T1, Serine/threonine-protein kinase D2 (Homo sapiens) (UniProt Q9BZL6); assay: Inhibition of PKD2 at 30 uM by microfluidic mobility shift assay
T1 sequence (whole entry): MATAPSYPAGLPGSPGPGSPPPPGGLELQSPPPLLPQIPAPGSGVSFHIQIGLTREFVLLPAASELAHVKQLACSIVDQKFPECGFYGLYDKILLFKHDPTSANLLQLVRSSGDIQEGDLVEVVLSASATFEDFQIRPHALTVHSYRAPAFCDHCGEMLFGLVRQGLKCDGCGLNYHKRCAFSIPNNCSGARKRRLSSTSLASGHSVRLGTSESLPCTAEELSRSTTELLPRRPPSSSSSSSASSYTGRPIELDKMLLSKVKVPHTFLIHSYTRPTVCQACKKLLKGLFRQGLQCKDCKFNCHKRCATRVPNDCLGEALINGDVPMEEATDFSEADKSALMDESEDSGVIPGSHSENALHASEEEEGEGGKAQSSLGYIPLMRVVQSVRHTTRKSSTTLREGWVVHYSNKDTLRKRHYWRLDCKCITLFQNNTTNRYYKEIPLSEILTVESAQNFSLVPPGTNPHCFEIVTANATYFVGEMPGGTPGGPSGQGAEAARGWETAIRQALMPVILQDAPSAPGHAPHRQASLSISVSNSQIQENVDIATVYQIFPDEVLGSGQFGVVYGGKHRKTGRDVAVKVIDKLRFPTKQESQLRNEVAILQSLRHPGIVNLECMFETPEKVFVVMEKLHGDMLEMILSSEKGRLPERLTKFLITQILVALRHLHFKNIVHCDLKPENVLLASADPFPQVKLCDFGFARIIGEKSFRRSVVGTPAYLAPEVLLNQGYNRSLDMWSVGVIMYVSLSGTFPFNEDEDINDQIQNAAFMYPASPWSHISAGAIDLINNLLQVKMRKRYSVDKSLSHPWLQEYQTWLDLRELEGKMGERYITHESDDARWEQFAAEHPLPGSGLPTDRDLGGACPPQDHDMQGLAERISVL
Procedure, shortened: (§1)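 Single-concentration screen, singlicate, 30 uM final (diluted from 1 mM DMSO solutions), fluorescently tagged peptide substrate appropriate to each kinase, ATP at apparent Km for each protein. Phosphorylated and unphosphorylated peptides separated electrophoretically; conversion is the phosphorylated peak area over the sum of both peaks. No-inhibitor and no-ATP controls; H89 reference on each plate.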

[3] = molecular target: Mitogen-activated protein kinase 1 (Homo sapiens) (UniProt P28482); assay: Inhibition of ERK2 at 30 uM by microfluidic mobility shift assay; procedure, shortened: as §1
[4] = molecular target: Mitogen-activated protein kinase 3 (Homo sapiens) (UniProt P27361); assay: Inhibition of ERK1 at 30 uM by microfluidic mobility shift assay; procedure, shortened: as §1
[5] = molecular target: Insulin receptor (Homo sapiens) (UniProt P06213); assay: Inhibition of INSR at 30 uM by microfluidic mobility shift assay; procedure, shortened: as §1
[6] = molecular target: RAC-beta serine/threonine-protein kinase (Homo sapiens) (UniProt P31751); assay: Inhibition of AKT2 at 30 uM by microfluidic mobility shift assay; procedure, shortened: as §1
[7] = molecular target: MAP kinase-activated protein kinase 2 (Homo sapiens, UniProt P49137); assay: Inhibition of MAPKAPK2 at 30 uM by microfluidic mobility shift assay; procedure, shortened: as §1
[8] = molecular target: Ribosomal protein S6 kinase alpha-1 (Homo sapiens) (UniProt Q15418); assay: Inhibition of RSK1 at 30 uM by microfluidic mobility shift assay; procedure, shortened: as §1
[9] = molecular target: Tyrosine-protein kinase Lck (Homo sapiens, UniProt P06239); assay: Inhibition of LCK at 30 uM by microfluidic mobility shift assay; procedure, shortened: as §1
[10] = molecular target: Serine/threonine-protein kinase Chk2 (Homo sapiens, UniProt O96017); assay: Inhibition of CHK2 at 30 uM by microfluidic mobility shift assay; procedure, shortened: as §1
[11] = molecular target: Ribosomal protein S6 kinase alpha-5 (Homo sapiens) (UniProt O75582); assay: Inhibition of MSK1 at 30 uM by microfluidic mobility shift assay; procedure, shortened: as §1
[12] = molecular target: Tyrosine-protein kinase ABL1 (Homo sapiens, UniProt P00519); assay: Inhibition of ABL at 30 uM by microfluidic mobility shift assay; procedure, shortened: as §1
[13] = molecular target: Tyrosine-protein kinase Lyn (Homo sapiens, UniProt P07948); assay: Inhibition of LYN at 30 uM by microfluidic mobility shift assay; procedure, shortened: as §1
[14] = molecular target: T2, Protein kinase C zeta type (Homo sapiens) (UniProt Q05513); assay: Inhibition of PKCz at 30 uM by microfluidic mobility shift assay; procedure, shortened: as §1
T2 sequence (whole entry): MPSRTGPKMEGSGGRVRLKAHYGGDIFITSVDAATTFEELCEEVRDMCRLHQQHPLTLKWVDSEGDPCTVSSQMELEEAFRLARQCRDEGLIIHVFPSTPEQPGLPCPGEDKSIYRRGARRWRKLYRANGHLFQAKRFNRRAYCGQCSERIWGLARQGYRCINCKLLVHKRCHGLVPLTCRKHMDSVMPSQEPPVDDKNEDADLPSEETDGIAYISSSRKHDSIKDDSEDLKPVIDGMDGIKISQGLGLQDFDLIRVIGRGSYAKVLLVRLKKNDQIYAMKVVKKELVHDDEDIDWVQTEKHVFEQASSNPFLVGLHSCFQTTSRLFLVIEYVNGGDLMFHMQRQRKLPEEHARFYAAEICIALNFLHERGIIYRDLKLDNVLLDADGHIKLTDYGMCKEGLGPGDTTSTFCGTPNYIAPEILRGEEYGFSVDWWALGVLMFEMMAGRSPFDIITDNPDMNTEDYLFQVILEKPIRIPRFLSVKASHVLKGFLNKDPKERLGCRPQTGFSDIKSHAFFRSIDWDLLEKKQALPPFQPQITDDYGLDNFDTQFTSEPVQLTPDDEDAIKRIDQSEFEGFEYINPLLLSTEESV

[15] = molecular target: Proto-oncogene tyrosine-protein kinase Src (Homo sapiens, UniProt P12931); assay: Inhibition of SRC at 30 uM by microfluidic mobility shift assay; procedure, shortened: as §1
[16] = molecular target: T3, Aurora kinase A (Homo sapiens) (UniProt O14965); assay: Inhibition of AurA at 30 uM by microfluidic mobility shift assay; procedure, shortened: as §1
T3 sequence (whole entry): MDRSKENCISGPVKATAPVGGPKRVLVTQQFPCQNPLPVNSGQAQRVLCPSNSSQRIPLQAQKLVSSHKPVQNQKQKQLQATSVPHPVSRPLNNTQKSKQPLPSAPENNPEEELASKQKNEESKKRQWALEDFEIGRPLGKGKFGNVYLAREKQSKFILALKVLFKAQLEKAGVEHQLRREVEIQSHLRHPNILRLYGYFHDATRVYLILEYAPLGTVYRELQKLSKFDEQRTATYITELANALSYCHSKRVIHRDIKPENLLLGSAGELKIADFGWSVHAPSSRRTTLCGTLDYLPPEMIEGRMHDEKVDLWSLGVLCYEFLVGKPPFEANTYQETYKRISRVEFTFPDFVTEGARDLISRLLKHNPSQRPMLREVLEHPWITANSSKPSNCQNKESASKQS

[17] = molecular target: Mitogen-activated protein kinase 14 (Homo sapiens, UniProt Q16539); assay: Inhibition of p38alpha at 30 uM by microfluidic mobility shift assay; procedure, shortened: as §1
[18] = molecular target: Glycogen synthase kinase-3 beta (Homo sapiens) (UniProt P49841); assay: Inhibition of GSK3B at 30 uM by microfluidic mobility shift assay; procedure, shortened: as §1
[19] = molecular target: RAC-alpha serine/threonine-protein kinase (Homo sapiens) (UniProt P31749); assay: Inhibition of AKT1 at 30 uM by microfluidic mobility shift assay; procedure, shortened: as §1
[20] = molecular target: Tyrosine-protein kinase Fyn (Homo sapiens, UniProt P06241); assay: Inhibition of FYN at 30 uM by microfluidic mobility shift assay; procedure, shortened: as §1
[21] = molecular target: T4, MAP kinase-activated protein kinase 5 (Homo sapiens) (UniProt Q8IW41); assay: Inhibition of PRAK1 at 30 uM by microfluidic mobility shift assay; procedure, shortened: as §1
T4 sequence (whole entry): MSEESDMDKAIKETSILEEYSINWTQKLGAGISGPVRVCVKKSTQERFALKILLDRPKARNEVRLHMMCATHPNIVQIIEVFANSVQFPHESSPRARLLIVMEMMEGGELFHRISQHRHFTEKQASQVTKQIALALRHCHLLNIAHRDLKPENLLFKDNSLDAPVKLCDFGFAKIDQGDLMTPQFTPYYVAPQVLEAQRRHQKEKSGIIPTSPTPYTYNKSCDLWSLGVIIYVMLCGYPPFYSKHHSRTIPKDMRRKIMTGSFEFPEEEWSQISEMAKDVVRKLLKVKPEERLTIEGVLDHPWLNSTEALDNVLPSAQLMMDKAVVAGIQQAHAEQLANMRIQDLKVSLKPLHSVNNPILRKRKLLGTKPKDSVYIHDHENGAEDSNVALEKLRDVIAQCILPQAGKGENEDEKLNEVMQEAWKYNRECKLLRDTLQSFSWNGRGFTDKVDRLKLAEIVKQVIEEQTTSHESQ

[22] = molecular target: T5, Serine/threonine-protein kinase Chk1 (Homo sapiens) (UniProt O14757); assay: Inhibition of CHK1 at 30 uM by microfluidic mobility shift assay; procedure, shortened: as §1
T5 sequence (whole entry): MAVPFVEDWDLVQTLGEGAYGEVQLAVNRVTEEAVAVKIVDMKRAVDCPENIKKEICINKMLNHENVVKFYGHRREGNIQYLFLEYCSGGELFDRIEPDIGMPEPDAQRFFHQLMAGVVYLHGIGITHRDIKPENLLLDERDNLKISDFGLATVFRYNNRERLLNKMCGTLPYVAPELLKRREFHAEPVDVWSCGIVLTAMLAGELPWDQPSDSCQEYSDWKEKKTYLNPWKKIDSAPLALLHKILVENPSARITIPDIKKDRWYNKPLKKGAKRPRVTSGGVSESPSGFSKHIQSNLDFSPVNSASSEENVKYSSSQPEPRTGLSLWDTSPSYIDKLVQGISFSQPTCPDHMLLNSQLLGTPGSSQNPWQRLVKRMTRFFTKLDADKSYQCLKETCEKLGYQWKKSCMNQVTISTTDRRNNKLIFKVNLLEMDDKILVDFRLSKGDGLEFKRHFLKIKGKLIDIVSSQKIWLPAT

[23] = Inhibition of PKA at 30 uM by microfluidic mobility shift assay; procedure, shortened: as §1

Mitogen-activated protein kinase 14, sequence (Q16539 whole entry): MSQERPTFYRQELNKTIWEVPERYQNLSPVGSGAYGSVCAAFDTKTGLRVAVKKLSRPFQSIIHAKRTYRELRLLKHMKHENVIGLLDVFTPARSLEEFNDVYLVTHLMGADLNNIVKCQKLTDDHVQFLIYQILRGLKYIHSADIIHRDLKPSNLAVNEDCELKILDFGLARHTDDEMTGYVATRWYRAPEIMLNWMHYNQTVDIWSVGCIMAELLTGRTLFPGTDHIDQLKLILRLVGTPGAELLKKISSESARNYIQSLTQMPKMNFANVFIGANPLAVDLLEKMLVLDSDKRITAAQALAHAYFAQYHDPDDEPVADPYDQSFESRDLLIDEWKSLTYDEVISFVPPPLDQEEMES
Glycogen synthase kinase-3 beta (Homo sapiens), sequence (P49841 whole entry, looked up): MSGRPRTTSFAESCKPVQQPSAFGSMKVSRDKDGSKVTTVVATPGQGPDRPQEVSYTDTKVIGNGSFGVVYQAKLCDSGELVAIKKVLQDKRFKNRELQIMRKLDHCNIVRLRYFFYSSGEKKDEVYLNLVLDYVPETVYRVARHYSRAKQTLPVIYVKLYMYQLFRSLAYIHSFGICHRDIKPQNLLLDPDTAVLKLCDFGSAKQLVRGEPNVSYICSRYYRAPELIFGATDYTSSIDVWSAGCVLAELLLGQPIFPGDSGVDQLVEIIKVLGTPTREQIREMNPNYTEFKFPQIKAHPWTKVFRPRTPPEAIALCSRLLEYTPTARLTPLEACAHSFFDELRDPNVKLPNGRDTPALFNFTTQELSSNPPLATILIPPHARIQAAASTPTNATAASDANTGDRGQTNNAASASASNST
Proto-oncogene tyrosine-protein kinase Src, sequence (P12931 2-536 limits assumed): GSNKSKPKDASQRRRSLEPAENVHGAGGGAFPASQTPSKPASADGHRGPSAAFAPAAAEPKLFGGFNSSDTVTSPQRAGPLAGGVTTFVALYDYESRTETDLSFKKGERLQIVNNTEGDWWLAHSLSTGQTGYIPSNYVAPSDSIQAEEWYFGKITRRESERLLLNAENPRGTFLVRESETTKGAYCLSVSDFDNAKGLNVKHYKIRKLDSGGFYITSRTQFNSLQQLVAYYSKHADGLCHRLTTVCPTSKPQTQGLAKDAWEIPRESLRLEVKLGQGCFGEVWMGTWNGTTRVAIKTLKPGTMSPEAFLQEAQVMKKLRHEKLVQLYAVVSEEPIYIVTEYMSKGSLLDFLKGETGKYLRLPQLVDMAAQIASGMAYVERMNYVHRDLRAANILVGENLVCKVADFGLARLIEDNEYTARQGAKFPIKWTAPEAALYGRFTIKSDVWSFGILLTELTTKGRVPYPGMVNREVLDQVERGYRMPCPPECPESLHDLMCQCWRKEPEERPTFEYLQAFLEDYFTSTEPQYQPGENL
Serine/threonine-protein kinase Chk2, sequence (O96017 whole entry): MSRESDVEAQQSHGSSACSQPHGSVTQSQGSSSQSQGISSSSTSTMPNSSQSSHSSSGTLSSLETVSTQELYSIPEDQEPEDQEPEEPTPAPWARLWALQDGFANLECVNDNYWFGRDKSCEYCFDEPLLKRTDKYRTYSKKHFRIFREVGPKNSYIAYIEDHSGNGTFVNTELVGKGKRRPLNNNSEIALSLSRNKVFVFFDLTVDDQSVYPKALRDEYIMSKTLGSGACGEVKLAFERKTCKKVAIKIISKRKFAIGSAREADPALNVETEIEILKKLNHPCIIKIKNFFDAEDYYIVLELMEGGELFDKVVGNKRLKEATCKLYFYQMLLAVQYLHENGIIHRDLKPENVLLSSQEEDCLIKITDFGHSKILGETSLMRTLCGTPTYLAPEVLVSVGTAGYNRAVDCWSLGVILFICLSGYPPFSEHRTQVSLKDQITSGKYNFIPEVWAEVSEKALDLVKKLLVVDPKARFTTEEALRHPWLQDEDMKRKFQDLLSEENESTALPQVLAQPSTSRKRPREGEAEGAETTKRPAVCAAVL
MAP kinase-activated protein kinase 2, sequence (P49137 whole entry, looked up): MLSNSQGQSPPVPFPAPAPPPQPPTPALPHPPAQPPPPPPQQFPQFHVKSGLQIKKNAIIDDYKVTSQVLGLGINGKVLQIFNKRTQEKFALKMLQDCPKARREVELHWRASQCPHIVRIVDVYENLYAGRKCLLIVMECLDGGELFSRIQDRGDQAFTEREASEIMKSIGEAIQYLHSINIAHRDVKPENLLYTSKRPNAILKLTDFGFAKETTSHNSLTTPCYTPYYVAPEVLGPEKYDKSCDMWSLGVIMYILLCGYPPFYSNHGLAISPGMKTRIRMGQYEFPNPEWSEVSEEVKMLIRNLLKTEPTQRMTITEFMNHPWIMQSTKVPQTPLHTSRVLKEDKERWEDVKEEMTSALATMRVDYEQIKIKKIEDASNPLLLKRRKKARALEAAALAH
Insulin receptor (Homo sapiens), sequence (P06213 28-758 limits assumed): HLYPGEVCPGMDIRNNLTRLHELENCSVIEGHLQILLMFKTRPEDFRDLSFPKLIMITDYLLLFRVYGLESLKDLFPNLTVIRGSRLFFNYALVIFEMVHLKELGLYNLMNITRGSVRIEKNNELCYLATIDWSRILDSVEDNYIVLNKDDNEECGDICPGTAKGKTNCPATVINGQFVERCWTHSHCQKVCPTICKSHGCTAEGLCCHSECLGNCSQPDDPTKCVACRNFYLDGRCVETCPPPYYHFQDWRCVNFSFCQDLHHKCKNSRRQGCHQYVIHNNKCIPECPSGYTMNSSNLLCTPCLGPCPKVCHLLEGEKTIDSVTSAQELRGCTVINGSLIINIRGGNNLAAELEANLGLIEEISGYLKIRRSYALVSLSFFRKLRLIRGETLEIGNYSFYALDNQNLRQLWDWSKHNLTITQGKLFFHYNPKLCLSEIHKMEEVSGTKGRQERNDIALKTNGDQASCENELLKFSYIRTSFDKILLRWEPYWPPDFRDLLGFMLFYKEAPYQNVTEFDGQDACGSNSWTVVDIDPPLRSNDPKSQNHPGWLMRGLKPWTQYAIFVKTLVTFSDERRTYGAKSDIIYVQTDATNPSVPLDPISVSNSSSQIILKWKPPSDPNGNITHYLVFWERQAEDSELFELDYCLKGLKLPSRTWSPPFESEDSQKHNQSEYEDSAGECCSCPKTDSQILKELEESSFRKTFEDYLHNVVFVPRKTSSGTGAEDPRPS
Insulin receptor (Homo sapiens), sequence (P06213 763-1382 limits assumed): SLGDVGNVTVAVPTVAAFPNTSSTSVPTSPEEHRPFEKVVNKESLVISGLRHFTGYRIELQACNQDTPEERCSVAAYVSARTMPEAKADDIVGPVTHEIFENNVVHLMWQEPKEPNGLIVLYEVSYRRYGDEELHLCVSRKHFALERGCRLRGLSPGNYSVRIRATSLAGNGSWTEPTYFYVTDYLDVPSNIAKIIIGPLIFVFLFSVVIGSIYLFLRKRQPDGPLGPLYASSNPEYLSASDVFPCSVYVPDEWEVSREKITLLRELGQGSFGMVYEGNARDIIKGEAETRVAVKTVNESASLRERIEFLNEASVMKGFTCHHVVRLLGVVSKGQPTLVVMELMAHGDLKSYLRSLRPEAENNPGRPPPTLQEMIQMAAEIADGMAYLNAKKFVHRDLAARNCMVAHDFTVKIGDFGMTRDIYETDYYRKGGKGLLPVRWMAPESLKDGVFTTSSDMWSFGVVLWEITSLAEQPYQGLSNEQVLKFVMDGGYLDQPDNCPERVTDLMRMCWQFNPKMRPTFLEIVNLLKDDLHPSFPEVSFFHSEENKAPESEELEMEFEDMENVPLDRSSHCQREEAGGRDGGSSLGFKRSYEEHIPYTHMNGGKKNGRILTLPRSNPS
Tyrosine-protein kinase Fyn, sequence (P06241 2-537 limits assumed): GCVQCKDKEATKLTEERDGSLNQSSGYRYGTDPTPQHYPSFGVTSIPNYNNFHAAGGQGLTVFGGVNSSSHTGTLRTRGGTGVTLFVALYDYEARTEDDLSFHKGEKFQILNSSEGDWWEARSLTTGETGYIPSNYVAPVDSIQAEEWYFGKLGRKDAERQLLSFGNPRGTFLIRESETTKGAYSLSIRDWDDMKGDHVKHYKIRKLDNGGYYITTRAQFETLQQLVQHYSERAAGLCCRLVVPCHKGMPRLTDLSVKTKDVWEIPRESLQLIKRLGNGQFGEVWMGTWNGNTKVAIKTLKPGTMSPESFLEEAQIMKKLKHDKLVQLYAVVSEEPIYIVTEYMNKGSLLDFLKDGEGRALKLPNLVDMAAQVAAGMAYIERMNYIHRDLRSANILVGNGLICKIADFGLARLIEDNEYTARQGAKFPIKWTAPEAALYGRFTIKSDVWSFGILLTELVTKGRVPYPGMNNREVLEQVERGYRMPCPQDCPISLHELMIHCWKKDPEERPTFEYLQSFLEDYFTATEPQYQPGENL
Mitogen-activated protein kinase 3 (Homo sapiens), sequence (P27361 whole entry): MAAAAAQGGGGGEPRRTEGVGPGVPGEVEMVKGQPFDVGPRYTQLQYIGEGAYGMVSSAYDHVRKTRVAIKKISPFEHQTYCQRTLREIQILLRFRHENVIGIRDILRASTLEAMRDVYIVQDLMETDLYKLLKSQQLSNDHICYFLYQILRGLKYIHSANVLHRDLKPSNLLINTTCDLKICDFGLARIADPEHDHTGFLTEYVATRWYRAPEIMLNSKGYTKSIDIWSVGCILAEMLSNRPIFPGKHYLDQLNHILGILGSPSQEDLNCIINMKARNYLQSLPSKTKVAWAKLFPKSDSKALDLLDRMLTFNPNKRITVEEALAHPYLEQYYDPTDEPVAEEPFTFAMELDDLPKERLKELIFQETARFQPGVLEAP
Mitogen-activated protein kinase 1 (Homo sapiens), sequence (P28482 whole entry): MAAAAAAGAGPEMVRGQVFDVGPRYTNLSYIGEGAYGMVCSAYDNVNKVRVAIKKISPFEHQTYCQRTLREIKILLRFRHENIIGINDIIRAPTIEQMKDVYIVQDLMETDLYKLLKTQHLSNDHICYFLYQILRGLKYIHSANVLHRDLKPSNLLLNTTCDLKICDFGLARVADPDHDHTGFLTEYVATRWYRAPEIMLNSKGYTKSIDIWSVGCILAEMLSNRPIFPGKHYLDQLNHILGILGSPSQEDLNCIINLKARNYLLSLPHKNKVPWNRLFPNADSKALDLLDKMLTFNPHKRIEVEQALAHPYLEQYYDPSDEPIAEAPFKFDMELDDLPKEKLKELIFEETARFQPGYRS

| SMILES | solubility [1] | inhibition [2] | inhibition [3] | inhibition [4] | inhibition [5] | inhibition [6] | inhibition [7] | inhibition [8] | inhibition [9] | inhibition [10] | inhibition [11] | inhibition [12] | inhibition [13] | inhibition [15] | inhibition [16] | inhibition [17] | inhibition [18] | inhibition [19] | inhibition [20] | inhibition [21] | also measured |
| --- | --- | --- | --- | --- | --- | --- | --- | --- | --- | --- | --- | --- | --- | --- | --- | --- | --- | --- | --- | --- | --- |
| Nc1c2c(=O)[nH]c(C3CCNCC3)cc2nn1-c1ccccc1 | 1430 µg/mL (≈ 4610 µM) |  |  |  |  |  |  |  |  |  |  |  |  |  |  |  |  |  |  |  |  |
| Nc1n[nH]c2cc(-c3ccccc3)[nH]c(=O)c12 | 24 µg/mL (≈ 106 µM) |  |  |  |  |  |  |  |  |  |  |  |  |  |  |  |  |  |  |  |  |
| O=C1Nc2ccccc2/C1=C1/Nc2ccccc2C1=O [INDIRUBIN] | < 1 µg/mL |  |  |  |  |  |  |  |  |  |  |  |  |  |  |  |  |  |  |  |  |
| Cc1[nH]c(=O)c2c(N)n(-c3ccccc3)nc2c1-c1ccccc1 | 7 µg/mL (≈ 22.1 µM) | -3% | 8% | 14% | 10% | 4% | 9% | -2% | 73% | -1% | 2% | 42% | 71% | 71% | 4% | 78% | 16% | -8% | 62% | 6% | inhibition [14]: 26% |
| Cn1nc(N)c2cnc(-c3ccccc3)cc21 | 259 µg/mL (≈ 1150 µM) | 5% | 4% | 9% | 9% | 6% | 7% | 2% | 11% | 5% | 4% | 10% | 7% | 7% | 33% | 0% | 17% | 4% | 8% | 5% | inhibition [22]: 1%; inhibition [23]: 1% |
